Laboratory results: ChEMBL document CHEMBL1275436, “Trypanocidal and leishmanicidal activities of sesquiterpene lactones from Ambrosia tenuifolia Sprengel (Asteraceae)” (Antimicrob Agents Chemother, 2008)
Values after ≈ are worked out from the molar mass of the structure shown. Active and inactive are the calls of the source. No cut-off for these calls is given here.

Columns and labels:
[1] = Cytotoxicity against BALB/c mouse T cell after 24 hrs by trypan blue exclusion method; assay type: cell-based; details: T cells
Method in brief: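 BALB/c mouse T lymphocytes at 2 x 10^6/ml were exposed to 0.1, 1, 10 and 50 µg/ml compound for 24 h. Viability was scored by trypan blue exclusion. Results are means ± SEM of three experiments done in duplicate.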

Trypanosoma cruzi [2] = experiment: Antitrypanosomal activity against Trypanosoma cruzi epimastigotes after 72 hrs by [3H]thymidine uptake assay; assay type: functional, organism-based
Method in brief: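 Epimastigotes were seeded at 1.5 x 10^6/ml in triplicate with compound up to 100 µg/ml for 72 or 120 h, with [3H]thymidine pulsed for the final 16 h. Inhibition % = 100 − (cpm treated/cpm untreated × 100). Benznidazole (5 to 20 µM) was the positive control. Results are means ± SEM.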

Trypanosoma cruzi [3] = experiment: Antitrypanosomal activity against Trypanosoma cruzi trypomastigotes after 24 hrs by counting remaining live parasites in a Neubauer chamber
Leishmania mexicana = experiment: Antileishmanial activity against Leishmania mexicana MNYC/BZ/62/M promastigotes after 120 hrs by [3H]thymidine uptake assay; assay type: functional, organism-based
Method in brief: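 Promastigotes were seeded at 1.5 x 10^6/ml in triplicate and exposed to 0.01 to 100 µg/ml compound for 72 or 120 h. [3H]thymidine was added for the last 16 h. Percent inhibition = 100 − (cpm treated/cpm untreated × 100). Amphotericin B (0.27–1.6 µM) was the positive control.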

[4] = Selectivity index, ratio of CC50 for mouse T cells to IC50 for Trypanosoma cruzi trypomastigotes; assay type: functional, T-cell
Method in brief: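 SI = 50% cytotoxic concentration on murine T lymphocytes (24 h, trypan blue exclusion) divided by IC50 against bloodstream trypomastigotes (24 h, Neubauer count of live parasites).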

Trypanosoma cruzi [5] = experiment: Antitrypanosomal activity against Trypanosoma cruzi trypomastigotes infected in C3H/HeN mouse assessed as decrease in parasitemia at 1 mg/kg/day, ip treated from day 5 to 10 postinfection measured on day 16; assay type: functional, organism-based
Method in brief: (§1)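 Male C3H/HeN mice (6–8 weeks, groups of five) were infected ip with 5 x 10^3 bloodstream trypomastigotes, with parasitemia confirmed on day 5 by microhematocrit. Dosing was 1 mg/kg/day ip in 0.1 M PBS pH 7.2 on days 5–10; vehicle served as negative control. Tail blood (5 µl, lysed 1:5 in NH4Cl/Tris) was counted by Neubauer chamber every 2 days. Deaths were recorded daily. Three independent experiments were run.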

Trypanosoma cruzi [6] = experiment: Antitrypanosomal activity against Trypanosoma cruzi trypomastigotes infected in C3H/HeN mouse assessed as reduction in parasitemia at 1 mg/kg/day, ip treated from day 5 to 10 postinfection measured during acute phase of infection relative to control; assay type: functional; details: route intraperitoneal; method in brief: as §1
Trypanosoma cruzi [7] = experiment: Antitrypanosomal activity against Trypanosoma cruzi trypomastigotes infected in C3H/HeN mouse assessed survival rate at 1 mg/kg/day, ip treated from day 5 to 10 postinfection measured on 100th day postinfection; assay type: functional; details: route intraperitoneal
Method in brief: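 Male inbred C3H/HeN mice, 6 to 8 weeks old, 27.2 ± 0.9 g, in groups of five, infected ip with 5 x 10^3 bloodstream trypomastigotes. Circulating parasites confirmed on day 5 by microhematocrit. Dosed ip daily, 1 mg/kg/day, on days 5 to 10 postinfection, in 0.1 M PBS pH 7.2; vehicle alone as negative control. Deaths recorded daily; three independent experiments.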

Structure (SMILES) | CC50 at 24 h [1] | IC50 (Trypanosoma cruzi [2]) | IC50 (Trypanosoma cruzi [3]) | IC50 (Leishmania mexicana) | Selectivity Index [4] | inhibition (Trypanosoma cruzi [5]) | fold change (FC) (Trypanosoma cruzi [6]) | Activity (Trypanosoma cruzi [7])
C=C1C(=O)O[C@@H]2C[C@H](C)[C@]3(O)CCC(=O)[C@@]3(C)C[C@H]12 [PERUVIN] | 35 µg/mL (≈ 132 µM) | 1.65 µg/mL (≈ 6.24 µM) | 52.8 µg/mL (≈ 200 µM) | 0.39 µg/mL (≈ 1.48 µM) | 0.7 |  |  | 
C=C1C(=O)O[C@@H]2[C@H]1CC[C@H](C)[C@]1(CCC(=O)O1)[C@@]2(C)O [PSILOSTACHYIN A] | 25.7 µg/mL (≈ 91.7 µM) | 1.22 µg/mL (≈ 4.35 µM) | 0.76 µg/mL (≈ 2.71 µM) | 0.12 µg/mL (≈ 0.428 µM) | 33.8 | Active | 1.5 | 100%
